Laboratory results reported in ChEMBL document CHEMBL4364256, “Design, synthesis and biological evaluation of antimicrobial diarylimine and -amine compounds targeting the interaction between the bacterial NusB and NusE proteins” (Eur J Med Chem, 2019).
Values after ≈ are worked out from the molar mass of the structure shown.

Legend:
Staphylococcus aureus [1] = assay: Antimicrobial activity against Staphylococcus aureus ATCC BAA43 incubated for 20 hrs by microdilution method; format: functional; conditions: ATCC BAA43, 20 h
Procedure, shortened: (§1)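 MIC determined by microdilution following Clinical & Laboratory Standards Institute (CLSI) guidelines, read in µg/mL, against a panel of hospital- and community-acquired MRSA strains.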

Bacillus subtilis = assay: Inhibition of N-terminal LgBiT-fused Bacillus subtilis NusB expressed in Escherichia coli BL21(DE3)pLysS interaction with C- terminal SmBiT-fused Bacillus subtilis NusE expressed in Escherichia coli BL21(DE3)pLysS at 100 uM preincubated for 10 mins followed by NusE addition and measured after 10 mins by nano-glo luciferase assay relative to control
Procedure, shortened: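 NusB and NusE were mixed 1:1 at 1 µM in PBS, with compound at 100 µM. The read-out was percent inhibition of the NusB-NusE interaction.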

Enterococcus faecium = assay: Antimicrobial activity against Enterococcus faecium ATCC 19433 incubated for 20 hrs by microdilution method; format: functional; conditions: ATCC 19433, 20 h
Procedure, shortened: (§2)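 Broth microdilution MIC testing done following CLSI guidelines.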

Streptococcus pneumoniae = assay: Antimicrobial activity against Streptococcus pneumoniae ATCC 49619 incubated for 20 hrs by microdilution method; format: functional; conditions: ATCC 49619, 20 h; procedure, shortened: as §2
Acinetobacter baumannii = assay: Antimicrobial activity against Acinetobacter baumannii ATCC 19606 incubated for 20 hrs by microdilution method; format: functional; conditions: ATCC 19606 = CIP 70.34 = JCM 6841, 20 h; procedure, shortened: as §2
Pseudomonas aeruginosa = assay: Antimicrobial activity against Pseudomonas aeruginosa ATCC 27853 incubated for 20 hrs by microdilution method; format: functional; conditions: ATCC 27853, 20 h; procedure, shortened: as §2
[2] = tested on: Enterococcus casseliflavus; assay: Antimicrobial activity against Enterococcus casseliflavus ATCC 25788 incubated for 20 hrs by microdilution method; format: functional; conditions: ATCC 25788, 20 h; procedure, shortened: as §2
[3] = tested on: Staphylococcus epidermidis; assay: Antimicrobial activity against Staphylococcus epidermidis ATCC 12228 incubated for 20 hrs by microdilution method; format: functional; conditions: ATCC 12228, 20 h; procedure, shortened: as §2
[4] = Antimicrobial activity against Staphylococcus saprophyticus ATCC 15305 incubated for 20 hrs by microdilution method; format: functional, Staphylococcus saprophyticus subsp. saprophyticus; conditions: ATCC 15305, 20 h; procedure, shortened: as §2
Streptococcus pyogenes = assay: Antimicrobial activity against Streptococcus pyogenes ATCC 19615 incubated for 20 hrs by microdilution method; format: functional; conditions: ATCC 19615, 20 h; procedure, shortened: as §2
Streptococcus agalactiae = assay: Antimicrobial activity against Streptococcus agalactiae ATCC 12386 incubated for 20 hrs by microdilution method; format: functional; conditions: ATCC 12386, 20 h; procedure, shortened: as §2
Staphylococcus aureus [5] = assay: Antimicrobial activity against Staphylococcus aureus ST239 incubated for 20 hrs by microdilution method; format: functional; conditions: CN79, 20 h; procedure, shortened: as §1
Staphylococcus aureus [6] = assay: Antimicrobial activity against Staphylococcus aureus ATCC BAA44 incubated for 20 hrs by microdilution method; format: functional; conditions: ATCC BAA44, 20 h; procedure, shortened: as §1
Staphylococcus aureus [7] = assay: Antimicrobial activity against Staphylococcus aureus HA W231 ST45 incubated for 20 hrs by microdilution method; format: functional; conditions: HA W231 ST45, 20 h; procedure, shortened: as §1
Staphylococcus aureus [8] = assay: Antimicrobial activity against CA-methicillin-resistant Staphylococcus aureus W47 ST30 incubated for 20 hrs by microdilution method; format: functional; conditions: W47 ST30, 20 h; procedure, shortened: as §1
Staphylococcus aureus [9] = assay: Antimicrobial activity against CA-methicillin-resistant Staphylococcus aureus W45 ST59 incubated for 20 hrs by microdilution method; conditions: W45 ST59, 20 h
Staphylococcus aureus [10] = assay: Antimicrobial activity against CA-methicillin-resistant Staphylococcus aureus W46 ST59 incubated for 20 hrs by microdilution method; conditions: W46 ST59, 20 h
Staphylococcus aureus [11] = assay: Antimicrobial activity against Staphylococcus aureus USA300/ST8 incubated for 20 hrs by microdilution method; conditions: USA300 ST8, 20 h
Staphylococcus aureus [12] = assay: Antimicrobial activity against Staphylococcus aureus ST22 11B086169 incubated for 20 hrs by microdilution method; format: functional; conditions: ST22 11B086169, 20 h; procedure, shortened: as §1
Staphylococcus aureus [13] = assay: Antimicrobial activity against CA-methicillin-resistant Staphylococcus aureus W4 ST338 incubated for 20 hrs by microdilution method; format: functional; conditions: W4 ST338, 20 h; procedure, shortened: as §1
Staphylococcus aureus [14] = assay: Antimicrobial activity against CA-methicillin-resistant Staphylococcus aureus W48 ST217 incubated for 20 hrs by microdilution method; conditions: W48 ST217, 20 h
Staphylococcus aureus [15] = assay: Antimicrobial activity against Staphylococcus aureus HA W235 ST5 incubated for 20 hrs by microdilution method; format: functional; conditions: HA W235 ST5, 20 h; procedure, shortened: as §1
[16] = Cytotoxicity against human A549 cells assessed as reduction in cell viability after 48 to 72 hrs by MTT assay; format: cell-based
[17] = Cytotoxicity against human HaCaT cells assessed as reduction in cell viability after 48 to 72 hrs by MTT assay; format: cell-based
[18] = Therapeutic index, ratio of CC50 for human A549 cells to 1/2 times MIC for Staphylococcus aureus ATCC 25923; format: toxicity; conditions: read-out: TI
[19] = Therapeutic index, ratio of CC50 for human HaCaT cells to 1/2 times MIC for Staphylococcus aureus ATCC 25923; format: toxicity; conditions: read-out: TI
Staphylococcus aureus [20] = assay: microbe, parasite or virus in culture; conditions: ATCC 25923, 20 h
Staphylococcus aureus [21] = assay: microbe, parasite or virus in culture; conditions: ATCC 29213, 20 h
[22] = microbe, parasite or virus in culture; conditions: Enterobacter cloacae, ATCC 13047, 20 h

Row | inhibition (Bacillus subtilis) [%] | MIC (Enterococcus faecium) [µg/mL] | MIC (Streptococcus pneumoniae) [µg/mL] | MIC (Acinetobacter baumannii) [µg/mL] | MIC (Pseudomonas aeruginosa) [µg/mL] | MIC (Staphylococcus aureus [20]) [µg/mL] | MIC (Staphylococcus aureus [21]) [µg/mL] | MIC [22] [µg/mL] | Compound | MIC [2] [µg/mL] | MIC [4] [µg/mL] | MIC (Streptococcus agalactiae) [µg/mL] | also measured
1 | 50.6 | 32 (≈ 110 µM) | 256 (≈ 876 µM) | > 256 | > 256 | 2 (≈ 6.85 µM) | 4 (≈ 13.7 µM) | > 256 | C#Cc1cccc(NCc2cc(Cl)cc(Cl)c2O)c1 |  |  |  | CC50 [16]: 112 µM; CC50 [17]: 108 µM; selectivity ratio [18]: 33; selectivity ratio [19]: 32
2 | 50.8 | > 256 | > 256 | > 256 | > 256 | > 256 | > 256 | > 256 | O=C(O)c1cccc(NCc2cc([N+](=O)[O-])ccc2O)c1 |  |  |  | 
3 | 4.6 | 128 (≈ 524 µM) | 64 (≈ 262 µM) | 256 (≈ 1050 µM) | > 256 | 16 (≈ 65.5 µM) | 32 (≈ 131 µM) | > 256 | O=[N+]([O-])c1ccc(O)c(CNc2ccccc2)c1 |  |  |  | 
4 | 57.1 | 32 (≈ 114 µM) | 8 (≈ 28.4 µM) | > 256 | > 256 | 32 (≈ 114 µM) | 16 (≈ 56.9 µM) | > 256 | C#Cc1cccc(NCc2cc(C(=O)OC)ccc2O)c1 |  |  |  | 
5 | 33.1 | > 256 | > 256 | > 256 | > 256 | > 256 | > 256 | > 256 | C#Cc1cccc(NCc2cccc([N+](=O)[O-])c2)c1 |  |  |  | 

Second part, the molecule before the results:

Row | Compound | inhibition (Bacillus subtilis) [%] | MIC (Enterococcus faecium) [µg/mL] | MIC (Streptococcus pneumoniae) [µg/mL] | MIC (Acinetobacter baumannii) [µg/mL] | MIC (Pseudomonas aeruginosa) [µg/mL] | MIC (Staphylococcus aureus [20]) [µg/mL] | MIC (Staphylococcus aureus [21]) [µg/mL] | MIC [22] [µg/mL] | MIC [2] [µg/mL] | MIC [4] [µg/mL] | MIC (Streptococcus agalactiae) [µg/mL] | also measured
6 | CC(C)(C)c1cccc(NCc2cc([N+](=O)[O-])ccc2O)c1 | 39.5 | 32 (≈ 107 µM) | 8 (≈ 26.6 µM) | > 256 | > 256 | 2 (≈ 6.66 µM) | 4 (≈ 13.3 µM) | > 256 | 32 (≈ 107 µM) | 1 (≈ 3.33 µM) | 16 (≈ 53.3 µM) | MIC (Staphylococcus aureus [1]): 2 µg/mL (≈ 6.66 µM); MIC [3]: 16 µg/mL (≈ 53.3 µM); MIC (Streptococcus pyogenes): 16 µg/mL (≈ 53.3 µM); MIC (Staphylococcus aureus [5]): 8 µg/mL (≈ 26.6 µM); MIC (Staphylococcus aureus [6]): 8 µg/mL (≈ 26.6 µM); MIC (Staphylococcus aureus [7]): 8 µg/mL (≈ 26.6 µM); MIC (Staphylococcus aureus [8]): 4 µg/mL (≈ 13.3 µM); MIC (Staphylococcus aureus [9]): 8 µg/mL (≈ 26.6 µM); MIC (Staphylococcus aureus [10]): 8 µg/mL (≈ 26.6 µM); MIC (Staphylococcus aureus [11]): 8 µg/mL (≈ 26.6 µM); MIC (Staphylococcus aureus [12]): 8 µg/mL (≈ 26.6 µM); MIC (Staphylococcus aureus [13]): 4 µg/mL (≈ 13.3 µM); MIC (Staphylococcus aureus [14]): 4 µg/mL (≈ 13.3 µM); MIC (Staphylococcus aureus [15]): 4 µg/mL (≈ 13.3 µM); CC50 [16]: 18.3 µM; CC50 [17]: 20.2 µM; selectivity ratio [18]: 6; selectivity ratio [19]: 6
7 | CN[C@H](CC(C)C)C(=O)N[C@H]1C(=O)N[C@@H](CC(N)=O)C(=O)N[C@H]2C(=O)N[C@H]3C(=O)N[C@H](C(=O)N[C@H](C(=O)O)c4cc(O)cc(O)c4-c4cc3ccc4O)[C@H](O)c3ccc(c(Cl)c3)Oc3cc2cc(c3O[C@@H]2O[C@H](CO)[C@@H](O)[C@H](O)[C@H]2O[C@H]2C[C@](C)(N)[C@H](O)[C@H](C)O2)Oc2ccc(cc2Cl)[C@H]1O [VANCOMYCIN] |  |  | 0.5 (≈ 0.345 µM) | > 256 | > 256 | 1 to 2 (≈ 0.69 to 1.38 µM) |  | > 256 | 4 (≈ 2.76 µM) | 1 (≈ 0.69 µM) | 0.5 (≈ 0.345 µM) | 
8 | C#Cc1cccc(/N=C/c2cc(C(=O)OC)ccc2O)c1 | 41.4 | > 256 | 128 (≈ 458 µM) | 64 (≈ 229 µM) | 256 (≈ 917 µM) | 128 (≈ 458 µM) | > 256 | > 256 |  |  |  | 
9 | O=[N+]([O-])c1ccc(O)c(/C=N/c2cccc(O)c2)c1 | 96.3 | > 256 | 256 (≈ 991 µM) | > 256 | > 256 | 16 (≈ 62 µM) | 64 (≈ 248 µM) | > 256 |  |  |  | 
10 | Cc1onc(-c2ccccc2)c1C(=O)N[C@@H]1C(=O)N2[C@@H]1SC(C)(C)[C@@H]2C(=O)O [OXACILLIN] |  | 16 (≈ 39.9 µM) | 2 (≈ 4.98 µM) | > 256 | > 256 | 0.5 to 1 (≈ 1.25 to 2.49 µM) | 0.25 (≈ 0.623 µM) | > 256 | 32 (≈ 79.7 µM) | 1 (≈ 2.49 µM) | 0.5 (≈ 1.25 µM) | MIC (Staphylococcus aureus [1]): > 256 µg/mL; MIC [3]: 0.25 µg/mL (≈ 0.623 µM); MIC (Streptococcus pyogenes): 0.0625 µg/mL (≈ 0.156 µM); MIC (Staphylococcus aureus [5]): > 256 µg/mL; MIC (Staphylococcus aureus [6]): > 256 µg/mL; MIC (Staphylococcus aureus [7]): 4 µg/mL (≈ 9.96 µM); MIC (Staphylococcus aureus [8]): 4 µg/mL (≈ 9.96 µM); MIC (Staphylococcus aureus [9]): 8 µg/mL (≈ 19.9 µM); MIC (Staphylococcus aureus [10]): 8 µg/mL (≈ 19.9 µM); MIC (Staphylococcus aureus [11]): 32 µg/mL (≈ 79.7 µM); MIC (Staphylococcus aureus [12]): 64 µg/mL (≈ 159 µM); MIC (Staphylococcus aureus [13]): 0.5 µg/mL (≈ 1.25 µM); MIC (Staphylococcus aureus [14]): 64 µg/mL (≈ 159 µM); MIC (Staphylococcus aureus [15]): > 256 µg/mL
